Assay [1] addresses NAD(P)H dehydrogenase [quinone] 1 (Mus musculus) (UniProt Q64669). As to the kind of experiment: Induction of quinone reductase-1 activity in mouse Hepa-1c1c7 cells after 48 hrs by MTT assay. It counts as cell-based. The procedure, abridged: (§1)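 Hepa 1c1c7 murine hepatoma cells exposed to compound (max 50 μM) for 48 h in 96-well format, then permeabilized with digitonin. QR1 activity read as NADPH-dependent menadiol-mediated MTT reduction to formazan, absorbance 595 nm; crystal violet total-protein assay in parallel. CD = concentration doubling activity, determined only where induction ratio > 2. Three independent experiments in duplicate; 4′-bromoflavone positive control.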
(In general: Tetrazolium dyes change colour on reduction, which living cells bring about.)

The target is the same in assay [2]. As to the kind of experiment: Induction of quinone reductase-1 activity in mouse BPrc1 cells after 48 hrs by MTT assay. It counts as cell-based.
A short description of assay [3]: Inhibition of TNFalpha-induced NF-kappaB activity expressed in HEK293 cells by luciferase reporter gene assay. It counts as cell-based. Conditions: Homo sapiens.
Assay [4] addresses T1, Aromatase (Homo sapiens, UniProt P11511).
T1 sequence (P11511 whole entry): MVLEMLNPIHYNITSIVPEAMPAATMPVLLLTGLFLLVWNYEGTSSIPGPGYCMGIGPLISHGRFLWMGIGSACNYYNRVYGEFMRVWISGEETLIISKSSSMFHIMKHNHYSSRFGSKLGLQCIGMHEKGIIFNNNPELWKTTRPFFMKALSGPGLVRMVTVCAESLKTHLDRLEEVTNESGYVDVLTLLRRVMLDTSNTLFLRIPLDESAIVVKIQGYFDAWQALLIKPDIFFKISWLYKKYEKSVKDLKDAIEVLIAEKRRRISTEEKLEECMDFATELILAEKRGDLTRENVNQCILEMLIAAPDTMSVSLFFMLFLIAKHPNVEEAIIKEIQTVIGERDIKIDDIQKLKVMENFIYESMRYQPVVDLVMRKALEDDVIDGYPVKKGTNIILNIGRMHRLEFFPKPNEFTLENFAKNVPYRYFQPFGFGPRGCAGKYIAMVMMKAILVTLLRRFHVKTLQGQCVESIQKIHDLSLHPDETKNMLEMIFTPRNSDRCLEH
Particulars: 0.5 h, read-out: INH.

The target in assay [5] is T2, Nitric oxide synthase, inducible (Mus musculus, UniProt P29477).
T2 sequence (P29477 whole entry): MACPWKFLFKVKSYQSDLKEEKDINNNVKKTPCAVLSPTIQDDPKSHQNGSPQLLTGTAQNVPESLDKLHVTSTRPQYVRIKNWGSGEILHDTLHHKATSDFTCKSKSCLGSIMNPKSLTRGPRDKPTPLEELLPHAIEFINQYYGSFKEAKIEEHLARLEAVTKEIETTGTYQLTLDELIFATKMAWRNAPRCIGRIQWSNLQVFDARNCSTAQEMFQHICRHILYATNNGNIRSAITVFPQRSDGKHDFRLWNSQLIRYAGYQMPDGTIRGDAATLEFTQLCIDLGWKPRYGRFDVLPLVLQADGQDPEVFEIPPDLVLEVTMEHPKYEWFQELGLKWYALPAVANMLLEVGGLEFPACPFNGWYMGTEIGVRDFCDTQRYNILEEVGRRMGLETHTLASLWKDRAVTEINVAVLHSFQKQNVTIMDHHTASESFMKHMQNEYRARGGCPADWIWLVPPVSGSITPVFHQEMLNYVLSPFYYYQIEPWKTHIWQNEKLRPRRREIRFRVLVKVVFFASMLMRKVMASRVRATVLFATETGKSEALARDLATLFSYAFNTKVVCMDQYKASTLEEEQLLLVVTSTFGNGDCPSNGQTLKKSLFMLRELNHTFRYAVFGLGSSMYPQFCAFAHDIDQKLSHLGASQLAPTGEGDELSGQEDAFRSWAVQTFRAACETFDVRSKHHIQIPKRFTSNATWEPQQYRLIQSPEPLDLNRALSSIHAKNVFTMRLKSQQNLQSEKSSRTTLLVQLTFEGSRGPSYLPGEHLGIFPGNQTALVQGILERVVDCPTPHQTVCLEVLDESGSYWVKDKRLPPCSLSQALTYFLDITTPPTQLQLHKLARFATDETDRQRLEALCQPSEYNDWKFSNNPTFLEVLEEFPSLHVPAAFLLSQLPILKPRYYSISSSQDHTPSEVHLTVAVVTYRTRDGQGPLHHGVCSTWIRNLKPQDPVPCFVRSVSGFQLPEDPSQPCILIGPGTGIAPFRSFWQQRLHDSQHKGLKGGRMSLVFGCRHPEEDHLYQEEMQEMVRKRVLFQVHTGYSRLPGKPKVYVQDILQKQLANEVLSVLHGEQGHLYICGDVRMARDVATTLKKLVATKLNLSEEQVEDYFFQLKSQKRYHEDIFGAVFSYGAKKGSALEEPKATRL
Description: Inhibition of LPS-induced iNOS activity in mouse RAW 264.7 cells assessed as inhibition of NO production pretreated with compound for 30 mins before LPS challenge after 24 hrs by Griess reagent method. It counts as cell-based. (In general: Nitrite, measured by Griess reagent, commonly stands in for NO production.)

For assay [6], the target named is T3, Nitric oxide synthase, inducible (Mus musculus) (UniProt P29477).
T3 sequence (whole entry): T2 sequence (P29477 whole entry)
As to the kind of experiment: Inhibition of LPS-induced iNOS activity in mouse RAW 264.7 cells assessed as inhibition of NO production at 50 uM pretreated with compound for 30 mins before LPS challenge after 24 hrs by Griess reagent method. It is filed as cell-based.

The test system of assay [7] is HEK293. As to the kind of experiment: Inhibition of TNFalpha-induced NF-kappaB activity expressed in HEK293 cells at 50 uM by luciferase reporter gene assay. Particulars: Homo sapiens. It counts as cell-based. Background: In a reporter assay the amount or activity of a reporter protein is the signal.
Assay [8] concerns the target T1, Aromatase.
Assay [9] has as its target NAD(P)H dehydrogenase [quinone] 1 (Mus musculus) (UniProt Q64669). As to the kind of experiment: Induction of quinone reductase-1 activity in mouse Hepa-1c1c7 cells assessed as induction ratio after 48 hrs by MTT assay relative to control. It counts as cell-based. The procedure, abridged:
as §1

Assay [10] has the same target. As to the kind of experiment: Induction of quinone reductase-1 activity in mouse TAOc1BPrc1 cells after 48 hrs by MTT assay. It is filed as cell-based.

One may read the IC50 as the concentration needed to halve the response being measured.

Sequence of NAD(P)H dehydrogenase [quinone] 1 (Mus musculus) (Q64669 whole entry): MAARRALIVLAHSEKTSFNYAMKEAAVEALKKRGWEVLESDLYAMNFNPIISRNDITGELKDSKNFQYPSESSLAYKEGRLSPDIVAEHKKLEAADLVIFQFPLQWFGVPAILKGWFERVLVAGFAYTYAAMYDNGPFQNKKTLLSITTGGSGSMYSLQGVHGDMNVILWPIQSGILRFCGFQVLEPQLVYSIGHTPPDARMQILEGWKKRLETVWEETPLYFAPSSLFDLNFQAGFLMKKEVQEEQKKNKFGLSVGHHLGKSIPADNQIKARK

For `Cc1c(Cl)cccc1-c1nsc(-c2cccc(Cl)c2C)n1`, the CD in assay [1] is over 50 µM.
`COc1cccc(-c2noc(-c3cccc(OC)c3)n2)c1` returned a CD in assay [2] of over 50 µM.
`COc1cccc(-c2csc(-c3cccc(F)c3F)n2)c1` came in with a CD in assay [2] of over 50 µM.
Consider `COc1cccc(-c2csc(-c3cccc(Cl)c3C)n2)c1`, for which the CD in [2] and in [1] was over 50 µM throughout.
In the case of `COc1cccc(-c2csc(-c3ccc(C)cc3Br)n2)c1`, the CD in [2] was over 50 µM.
In the case of `COc1cccc(-c2csc(-c3cc(OC)ccc3F)n2)c1`, the CD in [2] and in assay [1] was over 50 µM in each case.
`COc1cccc(-c2csc(-c3cccc(OC)c3F)n2)c1`: the CD in assay [2] and in assay [1] was over 50 µM each time.
On to `c1ccc(-c2nsc(-c3ccccc3)n2)cc1`, for which the IC50 in [3] was 47.7 µM; in assay [5], over 50 µM. Also, the CD in assay [2] is over 50 µM. The inhibition at 50 µM in assay [4] amounted to 60.2%.
`COc1cccc(-c2csc(-c3cccc(Br)c3)n2)c1`: the CD in [2] and in [1] was over 50 µM throughout.
`COc1cccc(-c2nsc(-c3cccc(OC)c3)n2)c1` registered a CD in assay [2] of over 50 µM.
In assay [2], `Fc1ccccc1-c1nsc(-c2ccccc2)n1` registered a CD of over 50 µM.
`COc1cccc(-c2csc(-c3ccccc3)n2)c1`: the IC50 in assay [3] was 31.6 µM; in [8], over 50 µM; in [5], 45.3 µM. Also, the results for the inhibition in [6] and in assay [7] were 62% and 64%, respectively. For the same compound, in assay [4], the inhibition at 50 µM amounted to 27.1%.
For `Cc1ccc(Cl)cc1-c1nsc(-c2ccc(Cl)cc2C)n1`, in assay [9], the Ratio was 4.9. The compound also showed a CD in assay [1] of 0.44 µM.
In assay [2], `Clc1cccc(Cl)c1-c1nc(-c2ccccc2)cs1` had a CD of over 50 µM.
Consider `COc1cccc(-c2csc(-c3cccc(Cl)c3Cl)n2)c1`, for which the CD in assay [2] and in [1] was over 50 µM in each case.
As to `Fc1ccccc1-c1nsc(-c2ccccc2F)n1`, the IC50 in [3], in [8] and in [5] was over 50 µM each time. Moreover, the results for the inhibition in assay [6] and in assay [7] were 12.9% and 40.7%, respectively. For the same compound, the inhibition at 50 µM in [4] stood at 53.2%.
Regarding `CCCCc1ccc(-c2nc(-c3ccccc3)cs2)cc1`, the CD in assay [2] and in assay [1] was over 50 µM each time.
Consider `FC(F)(F)c1ccccc1-c1nc(-c2ccccc2)cs1`, for which the CD in assay [2] and in [1] was over 50 µM each time.
In turn, `Cc1ccc(-c2nc(-c3ccccc3)cs2)c(Br)c1` showed a CD in [2] of over 50 µM.
In the case of `CCCCc1ccc(-c2nc(-c3cccc(OC)c3)cs2)cc1`, the CD in assay [2] and in assay [1] was over 50 µM throughout.
`Fc1ccccc1-c1nc(-c2ccccc2)ns1` had a CD in assay [10] of 0.1 µM.
As to `Cc1ccc(Br)cc1-c1nsc(-c2ccc(Br)cc2C)n1`, the Ratio in assay [9] stood at 2.3. This compound also came in with a CD in [1] of over 50 µM.
In the case of `COc1cccc(-c2csc(-c3cccc(OC)c3)n2)c1`, the IC50 in assay [3] was 20.3 µM; in [8] it was over 50 µM; in [5], over 50 µM.
With `Brc1cccc(-c2nc(-c3ccccc3)cs2)c1`, the CD in assay [2] was over 50 µM.
For the compound `COc1cccc(-c2nc(-c3ccccc3)cs2)c1`, the half-maximal inhibitory concentration (IC50) is 2.7 µM in assay [3], over 50 µM in assay [8] and over 50 µM in [5]. In assay [2], the CD is over 50 µM. In [4], the inhibition at 50 µM is 35.5%.
For `Cc1c(Cl)cccc1-c1nc(-c2ccccc2)cs1`, in [2], the CD was over 50 µM.

Source of the values: ChEMBL document CHEMBL2203005 (Bioorg Med Chem, 2012).
